ERp5 block – inhibitors of human ERp5; Q15084; ERp5 insulin aggregation, absorbance 650 nm, 90 min; inhibition, % at 9.99 µM; actives 0.05% (n = 350,000);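 active = mean replicate inhibition above about 25%, with every replicate also reaching it, limit read from the data, passing the limit was not always enough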
Target sequence (Q15084 whole entry, looked up): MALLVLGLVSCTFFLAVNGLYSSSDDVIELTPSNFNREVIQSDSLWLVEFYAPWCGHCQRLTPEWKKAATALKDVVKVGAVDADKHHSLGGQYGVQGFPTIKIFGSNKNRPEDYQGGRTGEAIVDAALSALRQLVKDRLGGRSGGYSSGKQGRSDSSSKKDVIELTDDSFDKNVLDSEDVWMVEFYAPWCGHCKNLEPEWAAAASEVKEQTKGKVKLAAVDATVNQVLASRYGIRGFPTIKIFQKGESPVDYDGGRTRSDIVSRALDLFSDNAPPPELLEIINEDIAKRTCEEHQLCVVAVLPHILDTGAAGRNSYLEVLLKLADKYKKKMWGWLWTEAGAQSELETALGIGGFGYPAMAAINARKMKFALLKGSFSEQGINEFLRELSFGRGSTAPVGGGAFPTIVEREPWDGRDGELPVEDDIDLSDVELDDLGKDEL
S100A4 inh HTS – blocks human S100A4 binding to myosin IIA peptide | AID 652163 | P26447 | inhibition, % at 10.7 µM | S100A4/TAMRA-MyoIIA peptide fluorescence polarization | actives 0.14% (n = 360,000);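 active = mean inhibition of at least 70% across replicates, with every replicate also reaching that level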
Target sequence (P26447 whole entry, looked up): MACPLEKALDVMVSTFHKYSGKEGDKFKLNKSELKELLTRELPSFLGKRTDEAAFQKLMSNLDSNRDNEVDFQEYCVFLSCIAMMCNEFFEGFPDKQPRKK
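Material: S100A4 monomer protein / Buffer or medium: 50 mM HEPES pH 7.2, 10 mM CaCl2, 100 mM KCl / Times: 5 min incubation before reading / Benchmarks: neutral control DMSO, positive control TFP / Reagent: labelled myosin peptide probe, 5 nM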
GSIS activator – primary screen for activators of insulin secretion dependent on glucose, INS-1E cells, GLuc reporter luminescence; INS-1E GLuc reporter insulin secretion, 2-3 h; activation, % at 16.6 µM; actives 0.61% (n = 370,000); AID 743287;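 active = lowest replicate activation of at least 40%, so every replicate reaches that level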
SIRT5 inh – inhibitors of human sirtuin-5 desuccinylase | Purified SirT5, succinyl-peptide AMC, trypsin-coupled fluorescence | actives 1.1% (n = 330,000) | inhibition, % at 15 µM | AID 652115 | Q9NXA8; in the data active = inhibition above about 15%
PDI turbidity – blocks human protein disulfide isomerase activity; P07237; PDI insulin aggregation turbidity, A650, 90 min; inhibition, % at 10 µM; actives 0.052% (n = 350,000); AID 588391;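 active = mean inhibition across replicates of 30% or more, whatever share of single replicates reach that level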
Of the large screens only hits and unclear results are named; the others gave an inactive call. Only some compounds are listed: those with a hit (about 1.5% of all), similar ones and a draw of the others.

COC(=O)C1=C(C)N(Cc2cccc(C(F)(F)F)c2)C(=NCc2ccccc2C(F)(F)F)NC1c1cccc(F)c1 (stereo not drawn)	GSIS activator 166 (no result: PDI turbidity)
C[C@@H]1CN([C@H](C)CO)C(=O)c2cccc(NC(=O)C3CCCCC3)c2O[C@H]1CN(C)S(=O)(=O)c1ccc(Cl)cc1	none (no result: PDI turbidity)
O=C(Cc1nnc(NC(=O)Nc2ccc(Cl)cc2)s1)NCc1ccccc1	SIRT5 inh 38
Cc1noc(C)c1NC(=O)N(C)C[C@H]1Oc2ccc(NC(=O)Cc3cn(C)c4ccccc34)cc2C(=O)N([C@H](C)CO)C[C@H]1C	none (no result: PDI turbidity)
CO[C@H]1CN(C)C(=O)c2ccc(NC(=O)NC(C)C)cc2OC[C@H](C)N(Cc2ccccc2)C[C@H]1C	SIRT5 inh 23 (no result: PDI turbidity)
Cc1cc(NC(=O)COC(=O)c2oc3c(ccc4ccccc43)c2C)no1	GSIS activator 43
CC(C)CC#Cc1ccc2c(c1)O[C@@H](CN(C)Cc1cccc(F)c1)[C@H](C)CN([C@@H](C)CO)S2(=O)=O	GSIS activator 95 (no result: PDI turbidity)
COc1ccc(S(=O)(=O)Nc2ccc3c(c2)CC(=O)N([C@H](C)CO)C[C@@H](C)[C@@H](CN(C)S(C)(=O)=O)O3)cc1	none (no result: PDI turbidity)
Cc1ccc(S(=O)(=O)N[C@@H]2CC[C@@H](CCNC(=O)Nc3ccc(Cl)cc3)O[C@@H]2CO)cc1	none (no result: PDI turbidity)
COc1cc(/C=C/C(=O)/C=C(O)/C=C/c2ccc(O)c(OC)c2)ccc1O	PDI turbidity 46 (no result: GSIS activator)
COc1cc(CNC(C)(C)CO)cc(Br)c1OCc1ccc(Cl)cc1Cl	GSIS activator 176 (no result: SIRT5 inh)
CCOc1ccc(CCNC(=O)CSC(=S)N2CCCC2)cc1OCC	GSIS activator 41
Cc1cccc(C2N=C(N)Nc3nc4ccccc4n32)c1 (stereo not drawn)	GSIS activator 56
C[C@H]1CN([C@@H](C)CO)S(=O)(=O)c2ccc(-c3cccc(F)c3)cc2O[C@@H]1CN(C)S(=O)(=O)c1ccc(F)cc1	SIRT5 inh 18 (no result: PDI turbidity)
CC(C)CC(=O)NC1(C(F)(F)F)C(=O)N(Cc2ccccc2)C2=C1C(=O)CC(C)(C)C2 (stereo not drawn)	none (no result: ERp5 block, S100A4 inh HTS, GSIS activator, SIRT5 inh)
CCS(=O)(=O)N1CC(=O)N2[C@@H](CO)[C@@H](c3ccc(C#CC4CCCCC4)cc3)[C@@H]2C1	none (no result: PDI turbidity)
C/C=C/c1ccc2c(c1)O[C@H](CN(C)Cc1cccc(F)c1)[C@@H](C)CN([C@@H](C)CO)S2(=O)=O	SIRT5 inh 17 (no result: ERp5 block, PDI turbidity)
Cc1ccc(S(=O)(=O)N(C)C[C@@H]2OCCCC[C@@H](C)Oc3ccc(NS(=O)(=O)c4ccc(F)cc4)cc3C(=O)N([C@@H](C)CO)C[C@H]2C)cc1	SIRT5 inh 20 (no result: PDI turbidity)
CCOc1cccc(CN2CCCC(N3CCc4ccccc4C3)C2)c1O (stereo not drawn)	none
COc1ccc(-c2cc(C(F)(F)F)n3nc(C(=O)O)cc3n2)cc1OC	GSIS activator 48 (no result: ERp5 block, S100A4 inh HTS, SIRT5 inh)
O=C(CN1CCOCC1)N1CC(=O)N2[C@H](CO)[C@@H](c3ccc(/C=C/c4ccccc4)cc3)[C@@H]2C1	none (no result: PDI turbidity)
COc1ccc(Cl)cc1S(=O)(=O)N1CCN=C1C	none (no result: PDI turbidity)
C[C@H]1CN([C@@H](C)CO)C(=O)c2cccc(NC(=O)c3ccc(-c4nccs4)cc3)c2O[C@@H]1CN(C)Cc1ccc(C(=O)O)cc1	none (no result: PDI turbidity)
COc1cccc(NC(=O)N(C)C[C@@H]2Oc3cc(/C=C/c4ccccc4)ccc3S(=O)(=O)N([C@H](C)CO)C[C@@H]2C)c1	none (no result: PDI turbidity)
C/C=C/c1cnc2c(c1)C(=O)N([C@@H](C)CO)C[C@H](C)[C@@H](CN(C)C(=O)Nc1ccc(F)cc1)O2	SIRT5 inh 16 (no result: PDI turbidity)
C[C@H]1CN([C@@H](C)CO)C(=O)c2cccc(NC(=O)Nc3ccc(C(F)(F)F)cc3)c2O[C@@H]1CN(C)C(=O)Nc1ccccc1	none (no result: PDI turbidity)
C[C@H](CO)N1C[C@H](C)[C@@H](CN(C)C(=O)Nc2ccccc2)Oc2ccc(NC(=O)NC3CCCCC3)cc2CC1=O	none (no result: PDI turbidity)
Cc1ccc(S(=O)(=O)Nc2ccc3c(c2)C(=O)N([C@H](C)CO)C[C@@H](C)[C@H](CN(C)Cc2ccc(Cl)c(Cl)c2)OCCCC[C@H](C)O3)cc1	SIRT5 inh 19 (no result: PDI turbidity)
O=C(c1ccccc1)c1ccccc1N1C(=O)C=CC1=O	GSIS activator 192
CS(=O)(=O)N(CC(=O)N1CCCC1)c1cccc(F)c1	SIRT5 inh 101
CS(=O)(=O)N(CC(=O)N1CCCCC1)Cc1ccccc1	SIRT5 inh 17
CNC[C@@H]1Oc2ccc(NC(=O)CCCN(C)C)cc2C(=O)N([C@@H](C)CO)C[C@H]1C	none (no result: PDI turbidity)
COc1cccc(-c2ccc3c(c2)O[C@@H](CN(C)C(=O)c2ccccc2F)[C@H](C)CN([C@H](C)CO)S3(=O)=O)c1	none (no result: PDI turbidity)
Cc1noc(C)c1NC(=O)N(C)C[C@H]1Oc2c(NC(=O)c3ccc(-c4nccs4)cc3)cccc2C(=O)N([C@H](C)CO)C[C@@H]1C	none (no result: PDI turbidity)
COC(=O)c1cc2nc(-c3ccc(OC)c(OC)c3)cc(C(F)(F)F)n2n1	none (no result: ERp5 block, S100A4 inh HTS, GSIS activator, SIRT5 inh)
COc1ccccc1-c1ccc2c(c1)[C@H]1[C@H](CCN1S(=O)(=O)c1cccc(F)c1)[C@@H](CO)N2	none (no result: ERp5 block, S100A4 inh HTS, SIRT5 inh, PDI turbidity)
COc1cc(C=C2C(=O)C=CC2=O)ccc1O	GSIS activator 52, SIRT5 inh 28 (no result: PDI turbidity)
O=C(c1ccncc1)N1CC[C@@H]2[C@@H](CO)Nc3ccc(Br)cc3[C@@H]21	none (no result: ERp5 block, S100A4 inh HTS, SIRT5 inh, PDI turbidity)
O=c1ccc2c(-c3ccccc3)c3ccc(O)cc3oc-2c1	none
C[C@@H]1CN([C@@H](C)CO)C(=O)c2cc(NC(=O)CCC(F)(F)F)ccc2O[C@H]1CN(C)CC1CCCCC1	none (no result: PDI turbidity)
C[C@H]1CN([C@@H](C)CO)C(=O)c2cc(Br)cnc2O[C@@H]1CN(C)Cc1ccccn1	none (no result: PDI turbidity)
O=C(NC1CCCC1)N1CCCCN2[C@H](C1)[C@@H](c1ccc(/C=C/c3ccccc3)cc1)[C@@H]2CO	SIRT5 inh 16 (no result: PDI turbidity)
C[C@@H]1CCCCO[C@@H](CN(C)C(=O)CCC(F)(F)F)[C@@H](C)CN([C@H](C)CO)C(=O)c2cc(NS(=O)(=O)c3ccc(Cl)cc3)ccc2O1	none (no result: PDI turbidity)
CC(=O)N1[C@@H]2Cn3c(cccc3=O)[C@H]1[C@@H](C(=O)NCC1CCCCC1)[C@@H]2CO	none (no result: PDI turbidity)
CN1C(=O)c2cc(NC(=O)c3cccs3)ccc2OC[C@H]2O[C@H](CC(=O)NCCN3CCCCC3)CC[C@@H]21	none (no result: PDI turbidity)
O=[N+]([O-])c1cccc(-c2cnc3ccccc3n2)c1	none
O=C(CCCN1C(=O)/C(=C/c2ccc3c(c2)OCO3)SC1=S)Nc1ccc(C(=O)O)cc1	none (no result: GSIS activator)
CCCc1cc(NCC2CCCO2)n2c(nc3ccccc32)c1C#N (stereo not drawn)	GSIS activator 57 (no result: ERp5 block, S100A4 inh HTS, SIRT5 inh)
CC1(C)CCCC(C)(C)N1CC(O)COCCOc1ccc(Br)cc1 (stereo not drawn)	GSIS activator 51 (no result: ERp5 block, S100A4 inh HTS, SIRT5 inh)
COc1ccccc1S(=O)(=O)N[C@@H]1CC[C@H](CCNC(=O)C2CCC2)O[C@H]1CO	none (no result: PDI turbidity)
CCOC(=O)CN1C(=O)S/C(=C\c2ccc(-c3ccc(C(=O)O)c(Cl)c3)o2)C1=O	none

High-throughput results (PubChem)
